# Reference: PubChem BioAssay AID602343 (The Scripps Research Institute Molecular Screening Center, 2012)
# Target: Monoacylglycerol lipase ABHD6 (Mus musculus) (UniProt Q8R2Y0)
# Assay: brain ABHD6 inhibition after oral dosing, late-stage follow-up, in vivo study for DAGLb inhibitor project, gel-based competitive ABPP, fluorescence, mouse, set 2 (AID 602343)
# Settings: stronger effect = higher value, dose or concentration not given here
# Procedure, shortened: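 Material: ABHD6 in brain membrane fraction from orally dosed C57 black mice; Amount: brain membrane protein at 1 mg/mL; Also added: HT-01 probe, 1 µM; Timing: Brains taken 4 h post-dose, probe labeling 30 min at 37 °C; Technique: in-gel fluorescence band density; Benchmarks: vehicle high, gel background low.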
# Sequence of Monoacylglycerol lipase ABHD6 (Mus musculus) (Q8R2Y0 whole entry, looked up): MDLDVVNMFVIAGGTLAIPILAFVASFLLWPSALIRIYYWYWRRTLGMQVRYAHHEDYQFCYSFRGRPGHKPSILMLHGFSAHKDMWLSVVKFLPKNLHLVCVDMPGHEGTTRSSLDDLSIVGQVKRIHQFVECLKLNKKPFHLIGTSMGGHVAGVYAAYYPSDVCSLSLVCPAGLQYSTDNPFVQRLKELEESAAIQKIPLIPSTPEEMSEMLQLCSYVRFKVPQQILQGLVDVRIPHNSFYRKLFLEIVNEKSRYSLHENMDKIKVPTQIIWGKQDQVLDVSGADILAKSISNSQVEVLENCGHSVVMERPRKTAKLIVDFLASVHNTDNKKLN
row,Compound,inhibition [%]
1,COc1ccccc1-c1ccc(-c2cn(C(=O)N3CCCCC3Cc3ccccc3)nn2)cc1 (centres undefined),99
2,COc1ccc(-c2ccc(-c3cn(C(=O)N4CCCCC4c4ccccc4)nn3)cc2)cc1 (centres undefined),99
3,O=C(N1CCCCC1Cc1ccccc1)n1cc(-c2ccc(-c3ccccc3)cc2)nn1 (centres undefined),100

# Same assay, conditions: measured here: inhibition at 1 mg/kg p.o., stronger effect = higher value
row,Compound,inhibition [%]
1,COc1ccccc1-c1ccc(-c2cn(C(=O)N3CCCCC3Cc3ccccc3)nn2)cc1 (centres undefined),30
2,COc1ccc(-c2ccc(-c3cn(C(=O)N4CCCCC4c4ccccc4)nn3)cc2)cc1 (centres undefined),55
3,O=C(N1CCCCC1Cc1ccccc1)n1cc(-c2ccc(-c3ccccc3)cc2)nn1 (centres undefined),0

# Same assay, conditions: measured here: inhibition at 5 mg/kg p.o., stronger effect = higher value
row,Compound,inhibition [%]
1,COc1ccccc1-c1ccc(-c2cn(C(=O)N3CCCCC3Cc3ccccc3)nn2)cc1 (centres undefined),95
2,COc1ccc(-c2ccc(-c3cn(C(=O)N4CCCCC4c4ccccc4)nn3)cc2)cc1 (centres undefined),55
3,O=C(N1CCCCC1Cc1ccccc1)n1cc(-c2ccc(-c3ccccc3)cc2)nn1 (centres undefined),99
